Measurements from ChEMBL document CHEMBL4808167, “Design, Synthesis, and Evaluation of Small Molecule Gαq/11 Protein Inhibitors for the Treatment of Uveal Melanoma” (J Med Chem, 2021).
Calls of active or inactive are those of the source. No cut-off for these calls is given here.

What was measured:
[1] = Induction of apoptosis in human MP41 cells assessed as early apoptotic cells at 15 uM after 48 hrs by Annexin-V-FITC/propidium iodide staining based flow cytometry (reference value: 2.96%); type: functional
[2] = biological target: T1, GNAQ/GNA11 (Homo sapiens) (UniProt P50148+P29992); assay: Inhibition of Galphaq/11 in human 921 cells assessed as reduction in ERK phosphorylation at 15 to 30 uM after 48 hrs by Western blot analysis; type: cell-based; settings: b, dose 15-30 µM
Summary of the method: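 92.1 and MP41 cells plated overnight, then exposed to compound 48 h. Lysed in ice-cold buffer and protein quantified by BCA. Resolved on 8−12% SDS−PAGE and transferred to PVDF. Probed for p-YAP Ser127, total YAP, p-ERK1/2 Thr202/Tyr204 and total ERK1/2, with GAPDH as loading control. ECL detection, triplicate.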

[3] = (§1) Antiproliferative activity against human MP41 cells assessed as inhibition of cell growth after 72 hrs by CCK8 assay; type: functional, cell-based; settings: MP41, 72 h
Summary of the method: (§2)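 92.1 or MP41 cells in RPMI-1640 with 10% FBS were seeded at 3 × 10³ cells/well. Exposed to serial concentrations for 72 h at 37 °C, 5% CO₂. CCK-8 added for 1−4 h, absorbance read at 450 nm. IC₅₀ from concentration−response curve fit, mean ± SD.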

[4] = test system: MP41; assay: as §1; type: functional, cell-based; summary of the method: as §2
[5] = Toxicity in nude BALB/c mouse xenografted with human MP41 cells assessed as morphological changes in heart tissue at 10 to 30 mg/kg, ip administered once daily for 21 days and measured every 3 days by HE staining based assay; type: organism-based; settings: in vivo, 504 h, dose 10-30 mg/kg, time 21 day
Summary of the method: (§3)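 Nude BALB/c mice bearing serially passaged MP41 tumour slices (tertiary recipients, n = 8/group, randomized) dosed ip daily for 21 days at 10 or 30 mg/kg/d or vehicle. Body weight monitored every 3 days. Tissues collected at sacrifice, fixed in 4% paraformaldehyde 24 h, paraffin-embedded, H&E stained, viewed at ×100.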

[6] = biological target: T1, GNAQ/GNA11 (Homo sapiens); assay: Inhibition of Galphaq/11 (unknown origin) expressed in HEK293 cells cotransfected with AT1R assessed as inhibition of Ang-II induced calcium release at 100 uM preincubated for 30 mins followed by Ang-II addition by Fluo-4AM dye based fluorescence assay; type: cell-based
Summary of the method: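 HEK293 cells transfected with AT₁R, washed in HBSS with 0.1% BSA and loaded with Fluo-4 AM for 1 h at 37 °C. Washed, then pretreated with compound at 100 μM for 30 min. AngII at varying concentrations added 20 s into the fluorescence recording. Mean ± SD, n = 3.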

[7] = Half life in ICR mouse at 30 mg/kg, po measured upto 24 hrs by LC-MS/MS analysis; type: ADME, organism-based; settings: in vivo
Summary of the method: (§4)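 Single dose in male ICR mice, 10 mg/kg iv or 30 mg/kg po, dissolved in 5% DMSO/95% saline. Blood drawn by catheter at 0, 5, 15, 30 min and 1, 2, 4, 6, 8, 24 h. Plasma spun 6800g 6 min at 2−8 °C, stored −80 °C, quantified by LC−MS/MS. Noncompartmental parameters, mean ± SD, n = 6.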

[8] = Toxicity in nude BALB/c mouse xenografted with human MP41 cells assessed as morphological changes in lung tissue at 10 to 30 mg/kg, ip administered once daily for 21 days and measured every 3 days by HE staining based assay; type: organism-based; settings: in vivo, 504 h, dose 10-30 mg/kg, time 21 day; summary of the method: as §3
[9] = MRT(0 to t) in ICR mouse at 30 mg/kg, po measured upto 24 hrs by LC-MS/MS analysis; type: ADME, organism-based; settings: in vivo
Summary of the method: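 Single-dose PK in male ICR mice (n = 6): 10 mg/kg iv or 30 mg/kg po, vehicle 5% DMSO/95% saline. Blood (30 μL) by catheter at 0, 5, 15, 30 min and 1, 2, 4, 6, 8, 24 h; plasma by centrifugation, stored −80 °C, measured by LC–MS/MS. Parameters from noncompartmental analysis, mean SD.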

[10] = test system: MP41; assay: Inhibition of colony formation in human MP41 cells at 5 to 15 uM after 9 days by crystal violet staining based light microscopic analysis; type: functional, cell-based; settings: dose 5-15 µM, time 9.0 day
Summary of the method: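 Cells seeded 4 × 10³/well, incubated overnight at 37 °C, 5% CO₂, then exposed to compound for 9 days until colonies visible, medium and inhibitor replaced every 3 days. Fixed in 4% paraformaldehyde 15 min, crystal violet-stained 30 min, colonies counted. Repeated twice.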

[11] = Induction of apoptosis in human 921 cells assessed as necrotic cells at 5 uM after 48 hrs by Annexin-V-FITC/propidium iodide staining based flow cytometry (reference value: 0.26%); type: functional
[12] = Cmax in ICR mouse at 30 mg/kg, po measured upto 24 hrs by LC-MS/MS analysis; type: ADME, organism-based; parameters: route oral, dose 30 mg/kg, time <=24; settings: in vivo; summary of the method: as §4
[13] = Clearance in ICR mouse at 10 mg/kg, iv measured upto 24 hrs by LC-MS/MS analysis; type: ADME, organism-based; settings: in vivo; summary of the method: as §4
[14] = biological target: T1, GNAQ/GNA11 (Homo sapiens); assay: Inhibition of Galphaq/11 (unknown origin) expressed in CHO cells coexpressing M1 receptor assessed as reduction in carbachol-induced IP1 accumulation at 10 uM preincubated for 1 hr followed by carbachol stimulation and measured after 1 hr by HTRF assay relative to control; type: cell-based; settings: time 2.0 hrs
[15] = test system: 921; assay: Antiproliferative activity against human 92.1 cells assessed as inhibition of cell growth at 10 to 15 uM after 72 hrs by CKK8 assay; type: functional, cell-based; settings: dose 10-15 µM
[16] = Antitumor activity against human MP41 cells xenografted in nude BALB/c mouse assessed as tumor growth inhibition at 10 mg/kg, ip administered for once daily for 21 days and measured every 3 days; type: functional; settings: 504 h, time 21 day, read-out: TGI
Summary of the method: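 MP41 tumours were passaged subcutaneously mouse-to-mouse in nude BALB/c mice (6−8 weeks, 20−25 g). Tertiary recipients randomized, n = 8/group, given 10 or 30 (mg/kg)/d ip or vehicle for 21 days. Tumour size (V = A × B² × π/6, caliper) and body weight taken every 3 days; tumours excised and weighed on day 22. TGI computed versus the vehicle group.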

[17] = test system: MP41; assay: Antiproliferative activity against human MP41 cells assessed as inhibition of cell growth at 15 to 30 uM by CCK8 assay; type: functional, cell-based; settings: dose 15-30 µM, time 24-96 hrs, TDE = time-dependent effect
[18] = Toxicity in nude BALB/c mouse xenografted with human MP41 cells assessed as morphological changes in liver tissue at 10 to 30 mg/kg, ip administered once daily for 21 days and measured every 3 days by HE staining based assay; type: organism-based; settings: in vivo, 504 h, dose 10-30 mg/kg, time 21 day; summary of the method: as §3
[19] = test system: MP41; assay: Inhibition of cell migration in human MP41 cells at 15 uM incubated for 48 hrs by transwell migration assay; type: functional, cell-based
Summary of the method: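 Transwell migration: 92.1 and MP41 cells (RPMI-1640, 10% FBS) seeded 1 × 10⁴/well in upper chamber in serum-free medium, 20% FBS medium below; overnight at 37 °C, then compound for 48 h. Non-migrated cells swabbed off; lower cells crystal violet-stained 30 min, counted by light microscopy. Mean SD of three independent experiments.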

[20] = AUC(0 to t) in ICR mouse at 30 mg/kg, po measured upto 24 hrs by LC-MS/MS analysis; type: ADME, organism-based; parameters: route oral, dose 30 mg/kg, time <=24; settings: in vivo; summary of the method: as §4

- inhibition [2]: Active
- Activity [6]: Active
- half-life [7]: 1.41 h
- MRT last at 24 h [9]: 1.88 h
- Cmax [12]: 2890 ng/mL
- clearance [13]: 77.9 mL/min/kg
- inhibition [14]: 36.5%
- AUC(0-t) at 24 h [20]: 5940 ng·h/mL
SMILES: CC[C@@H](C)[C@H](N)C(=O)N1CCn2cc(-c3ccccc3)nc2[C@@H]1CC1CCCCC1
- Activity [1]: 5.32%
- IC50 [3]: 24.8 µM
- Activity [4]: Dose-Dependent Effect
- Activity [5]: Non-Toxic
- Activity [8]: Non-Toxic
- inhibition [10]: Active
- Activity [11]: 0.43%
- Activity [15]: Active
- inhibition in vivo at 10 mg/kg [16]: 65.4%
- Activity [17]: Tde
- Activity [18]: Non-Toxic
- inhibition [19]: Active
